From ChEMBL document CHEMBL4842372, “Discovery of ARD-2585 as an Exceptionally Potent and Orally Active PROTAC Degrader of Androgen Receptor for the Treatment of Advanced Prostate Cancer” (J Med Chem, 2021)
The source made the active and inactive calls. The rule behind the calls is not given here.

Key:
[1] = Oral bioavailability in SCID mouse at 3 mg/kg by LC-MS/MS analysis; format: ADME, organism-based; settings: in vivo
[2] = system: VCaP; test: Growth inhibition of human VCaP cells assessed as cell viability by WST-8 assay; format: functional, cell-based
[3] = molecular target: Protein cereblon/Androgen receptor (Homo sapiens, UniProt P10275+Q96SW2); test: Protac activity at CRBN/AR in human VCaP cells assessed as AR degradation after 24 hrs by Western blot analysis; format: cell-based
Sequence of Protein cereblon/Androgen receptor (Homo sapiens, UniProt P10275+Q96SW2) (P10275 whole entry): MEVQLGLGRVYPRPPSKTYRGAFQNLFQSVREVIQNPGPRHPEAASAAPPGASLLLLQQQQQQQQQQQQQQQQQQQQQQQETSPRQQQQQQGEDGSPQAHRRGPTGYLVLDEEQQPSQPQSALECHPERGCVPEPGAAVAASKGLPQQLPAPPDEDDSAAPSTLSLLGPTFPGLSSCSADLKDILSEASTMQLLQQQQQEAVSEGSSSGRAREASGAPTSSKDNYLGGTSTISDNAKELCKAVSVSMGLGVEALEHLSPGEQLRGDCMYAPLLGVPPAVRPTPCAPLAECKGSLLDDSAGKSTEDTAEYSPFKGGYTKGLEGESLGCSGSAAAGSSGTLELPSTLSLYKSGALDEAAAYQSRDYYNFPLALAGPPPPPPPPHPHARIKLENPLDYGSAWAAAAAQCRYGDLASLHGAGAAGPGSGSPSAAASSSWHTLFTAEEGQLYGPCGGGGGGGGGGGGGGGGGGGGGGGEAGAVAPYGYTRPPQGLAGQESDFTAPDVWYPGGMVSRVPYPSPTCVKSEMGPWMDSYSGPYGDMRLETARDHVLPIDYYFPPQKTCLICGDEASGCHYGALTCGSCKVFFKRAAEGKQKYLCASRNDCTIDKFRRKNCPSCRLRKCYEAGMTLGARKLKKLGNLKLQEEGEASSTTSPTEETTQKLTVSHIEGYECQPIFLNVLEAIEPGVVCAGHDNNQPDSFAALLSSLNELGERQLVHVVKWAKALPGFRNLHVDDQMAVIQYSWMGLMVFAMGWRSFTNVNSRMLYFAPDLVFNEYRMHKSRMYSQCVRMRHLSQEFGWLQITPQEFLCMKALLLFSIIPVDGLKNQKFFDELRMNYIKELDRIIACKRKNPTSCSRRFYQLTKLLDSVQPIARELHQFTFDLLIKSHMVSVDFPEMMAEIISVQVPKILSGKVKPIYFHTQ
Sequence of Protein cereblon/Androgen receptor (Homo sapiens, UniProt P10275+Q96SW2) (Q96SW2 whole entry): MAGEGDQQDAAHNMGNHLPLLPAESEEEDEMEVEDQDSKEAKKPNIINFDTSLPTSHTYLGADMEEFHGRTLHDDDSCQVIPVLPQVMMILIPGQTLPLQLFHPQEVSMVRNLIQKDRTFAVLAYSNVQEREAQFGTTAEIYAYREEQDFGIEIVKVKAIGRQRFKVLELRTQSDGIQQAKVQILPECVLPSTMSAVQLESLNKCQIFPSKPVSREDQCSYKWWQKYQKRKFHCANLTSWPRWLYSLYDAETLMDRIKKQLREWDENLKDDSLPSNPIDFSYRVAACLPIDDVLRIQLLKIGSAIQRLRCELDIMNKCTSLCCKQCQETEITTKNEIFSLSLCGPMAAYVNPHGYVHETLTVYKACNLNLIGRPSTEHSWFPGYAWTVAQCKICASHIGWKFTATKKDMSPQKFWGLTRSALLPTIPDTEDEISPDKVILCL

[4] = system: VCaP; test: Antitumor activity against human VCaP cells xenografted in CB17:SCID mouse assessed as tumor growth inhibition at 40 mg/kg, po treated for 37 days relative to control; format: functional; settings: 888 h, time 37 day, read-out: TGI
[5] = Drug distribution in plasma of CB17:SCID mouse xenografted with human VCaP cells at 20 mg/kg, po measured at 6 hrs by LCMS analysis; format: ADME, organism-based
Outline: (§1)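 Tumor-bearing male CB17 SCID mice (VCaP xenografts) given one 20 mg/kg oral dose in 100% PEG200, three mice per time point; plasma, tumor, liver, kidney, prostate and heart taken at 1, 6 and 24 h; tissues homogenised in water/acetonitrile, protein precipitated with cold acetonitrile, drug quantified by LC–MS/MS; ratios are tissue over plasma level.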

[6] = Drug distribution in plasma of CB17:SCID mouse xenografted with human VCaP cells at 20 mg/kg, po measured at 24 hrs by LCMS analysis; format: ADME, organism-based; outline: as §1
[7] = Drug distribution in prostate gland of CB17:SCID mouse xenografted with human VCaP cells at 20 mg/kg, po measured at 6 hrs by LCMS analysis; format: ADME, organism-based; settings: read-out: Drug uptake; outline: as §1
[8] = Drug distribution in prostate gland of CB17:SCID mouse xenografted with human VCaP cells at 20 mg/kg, po measured at 24 hrs by LCMS analysis; format: ADME, organism-based; settings: read-out: Drug uptake; outline: as §1
[9] = Drug distribution in tumor of CB17:SCID mouse xenografted with human VCaP cells at 20 mg/kg, po measured at 6 hrs by LCMS analysis; format: ADME, organism-based, Neoplasm; settings: read-out: Drug uptake; outline: as §1
[10] = Drug distribution in tumor of CB17:SCID mouse xenografted with human VCaP cells at 20 mg/kg, po measured at 24 hrs by LCMS analysis; format: ADME, organism-based, Neoplasm; settings: read-out: Drug uptake; outline: as §1
[11] = system: LNCaP; test: Growth inhibition of human LNCaP cells carrying AR T878A mutant assessed as cell viability by WST-8 assay; format: functional, cell-based
[12] = system: VCaP; test: Antitumor activity against human VCaP cells xenografted in CB17:SCID mouse assessed as reduction in AR protein level in tumor at 20 mg/kg, po measured for 6 to 24 hrs by Western blot analysis; format: functional, organism-based; settings: time 6-24 hrs
Outline: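 VCaP xenografts in male CB17 SCID mice grown to about 200 mm3; single oral gavage dose of 20 mg/kg in 100% PEG200; tumors collected at 6 and 24 h, RIPA lysates blotted for AR with GAPDH as loading control, band intensity normalised to loading control.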

[13] = molecular target: Protein cereblon/Androgen receptor (Homo sapiens, UniProt P10275+Q96SW2, T878A); settings: lncap
Sequence of Protein cereblon/Androgen receptor (Homo sapiens, UniProt P10275+Q96SW2, T878A) (P10275 whole entry T878A, stated change not applied): as the sequence (P10275 whole entry) above, with T878A counted along it
Sequence of Protein cereblon/Androgen receptor (Homo sapiens, UniProt P10275+Q96SW2, T878A) (Q96SW2 whole entry, stated change not applied): as the sequence (Q96SW2 whole entry) above

[14] = Volume of distribution at steady state in SCID mouse at 1 mg/kg, iv by LC-MS/MS analysis; format: ADME, organism-based; settings: in vivo, read-out: Vdss
Outline: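 Male mice were used, three sacrificed per time-point, with 300 μL blood collected and plasma stored at −80 °C. Drug was quantified by a validated LC–MS/MS method on a C18 column with a 0.1% formic acid water/acetonitrile gradient at 0.4 mL/min. PK parameters were derived by noncompartmental analysis.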

[15] = system: VCaP; test: Antitumor activity against human VCaP cells xenografted in CB17:SCID mouse assessed as reduction in AR protein level in tumor at 10 mg/kg, po for 3 days measured at 3 hrs by Western blot analysis; format: functional; settings: 72 h, time 3 day
Outline: (§2)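 Male CB17 SCID mice bearing subcutaneous VCaP tumors (5 × 10^6 cells in Matrigel); dosed by oral gavage in 100% PEG200 at 10 mg/kg daily for 3 days; tumors harvested 3, 6 and 24 h post-dose, lysed in RIPA, Western blot for AR with GAPDH loading control, bands quantified by densitometry relative to loading control.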

[16] = system: VCaP; test: Antitumor activity against human VCaP cells xenografted in CB17:SCID mouse assessed as reduction in AR protein level in tumor at 10 mg/kg, po for 3 days measured at 6 hrs by Western blot analysis; format: functional; settings: 72 h, time 3 day; outline: as §2
[17] = system: VCaP; test: Antitumor activity against human VCaP cells xenografted in CB17:SCID mouse assessed as reduction in AR protein level in tumor at 10 mg/kg, po for 3 days measured at 24 hrs by Western blot analysis; format: functional; settings: 72 h, time 3 day; outline: as §2

SMILES: CN(c1ccc(C#N)c(Cl)c1)[C@H]1CC[C@H](NC(=O)c2ccc(N3CCN(CC4CN(c5ccc6c(c5)C(=O)N(C5CCC(=O)NC5=O)C6=O)C4)CC3)cc2)CC1 (some centres not stated)
- F [1]: 30%

SMILES: N#Cc1ncc(N2C(=O)C3(CCC3)N(c3ccc(C(=O)N4CCN(C5CCN(c6ccc7c(c6)C(=O)N(C6CCC(=O)NC6=O)C7=O)CC5)CC4)c(F)c3)C2=S)cc1C(F)(F)F (configuration not stated)
- IC50 [2]: > 1000 nM

SMILES: CN1CCN(c2ccc(C(=O)N[C@H]3CC[C@H](N(C)c4ccc(C#N)c(Cl)c4)CC3)cc2)CC1
- IC50 [2]: 61 nM

SMILES: N#Cc1ccc(O[C@H]2CC[C@H](NC(=O)c3ccc(N4CCN(CCNc5ccc6c(c5)C(=O)N(C5CCC(=O)NC5=O)C6=O)CC4)cc3)CC2)cc1Cl (some centres not stated)
- DC50 [3]: 0.8 nM

SMILES: N#Cc1ccc(O[C@H]2CC[C@H](NC(=O)c3ccc(NCCCCCNc4ccc5c(c4)C(=O)N(C4CCC(=O)NC4=O)C5=O)cc3)CC2)cc1Cl (some centres not stated)
- DC50 [3]: 0.2 nM

SMILES: N#Cc1ccc(O[C@H]2CC[C@H](NC(=O)c3ccc(NCCCCCCCCNc4ccc5c(c4)C(=O)N(C4CCC(=O)NC4=O)C5=O)cc3)CC2)cc1Cl (some centres not stated)
- DC50 [3]: 1.5 nM

SMILES: CNC(=O)c1ccc(N2C(=S)N(c3ccc(C#N)c(C(F)(F)F)c3)C(=O)C2(C)C)cc1F [ENZALUTAMIDE]
- inhibition in vivo at 40 mg/kg [4]: 45%

SMILES: CN(c1ccc(C#N)c(Cl)c1)[C@H]1CC[C@H](NC(=O)c2ccc(N3CCC(N4CCN(c5ccc6c(c5)C(=O)N(C5CCC(=O)NC5=O)C6=O)CC4)CC3)cc2)CC1 (some centres not stated)
- F [1]: 44%
- concentration at 6 h [5]: 208 ng/mL
- concentration at 24 h [6]: 65 ng/mL
- concentration at 6 h [7]: 67 ng/g
- concentration at 24 h [8]: 4 ng/g
- concentration at 6 h [9]: 306 ng/g
- concentration at 24 h [10]: 137 ng/g

SMILES: N#Cc1ccc(O[C@H]2CC[C@H](NC(=O)c3ccc(N4CCN(C5CN(c6ccc7c(c6)C(=O)N(C6CCC(=O)NC6=O)C7=O)C5)CC4)cc3)CC2)cc1Cl (some centres not stated)
- DC50 [3]: 0.1 nM

SMILES: N#Cc1ccc(O[C@H]2CC[C@H](NC(=O)c3ccc(NCCCCCCNc4ccc5c(c4)C(=O)N(C4CCC(=O)NC4=O)C5=O)cc3)CC2)cc1Cl (some centres not stated)
- DC50 [3]: 0.6 nM

SMILES: N#Cc1ccc(O[C@H]2CC[C@H](NC(=O)c3ccc(N4CCN(CCCNc5ccc6c(c5)C(=O)N(C5CCC(=O)NC5=O)C6=O)CC4)cc3)CC2)cc1Cl (some centres not stated)
- DC50 [3]: 2.7 nM

SMILES: N#Cc1ccc(N[C@H]2CC[C@H](NC(=O)c3ccc(N4CCC(N5CCN(c6ccc7c(c6)C(=O)N(C6CCC(=O)NC6=O)C7=O)CC5)CC4)cc3)CC2)cc1Cl (some centres not stated)
- IC50 [2]: 16.6 nM

SMILES: N#Cc1ccc(O[C@H]2CC[C@H](NC(=O)c3ccc(NCCCCNc4ccc5c(c4)C(=O)N(C4CCC(=O)NC4=O)C5=O)cc3)CC2)cc1Cl (some centres not stated)
- DC50 [3]: 1.1 nM

SMILES: N#Cc1ccc(OC2CCN(C(=O)c3ccc(N4CCC(N5CCN(c6ccc7c(c6)C(=O)N(C6CCC(=O)NC6=O)C7=O)CC5)CC4)cc3)CC2)cc1Cl (configuration not stated)
- IC50 [2]: > 1000 nM

SMILES: N#Cc1ccc(O[C@H]2CC[C@H](NC(=O)c3ccc(NCCCCCCCCCNc4ccc5c(c4)C(=O)N(C4CCC(=O)NC4=O)C5=O)cc3)CC2)cc1Cl (some centres not stated)
- DC50 [3]: 3.2 nM

SMILES: CC1(C)C(=O)N(c2ccc(C#N)c(C(F)(F)F)c2)C(=S)N1c1ccc(C(=O)N2CCN(C3CCN(c4ccc5c(c4)C(=O)N(C4CCC(=O)NC4=O)C5=O)CC3)CC2)c(F)c1 (configuration not stated)
- IC50 [2]: > 1000 nM

SMILES: CN(c1ccc(C#N)c(Cl)c1)[C@H]1CC[C@H](NC(=O)c2ccc(N3CCC(CN4CCN(c5ccc6c(c5)C(=O)N(C5CCC(=O)NC5=O)C6=O)CC4)CC3)cc2)CC1 (some centres not stated)
- F [1]: 35%

SMILES: N#Cc1ccc(O[C@H]2CC[C@H](NC(=O)c3ccc(NCCCCCCCNc4ccc5c(c4)C(=O)N(C4CCC(=O)NC4=O)C5=O)cc3)CC2)cc1Cl (some centres not stated)
- DC50 [3]: 0.7 nM

SMILES: N#Cc1ccc(O[C@H]2CC[C@H](NC(=O)c3ccc(N4CCN(CCCCCNc5ccc6c(c5)C(=O)N(C5CCC(=O)NC5=O)C6=O)CC4)cc3)CC2)cc1Cl (some centres not stated)
- DC50 [3]: 0.9 nM

SMILES: CN(c1ccc(C#N)c(Cl)c1)[C@H]1CC[C@H](NC(=O)c2ccc(N3CC(N4CCN(c5ccc6c(c5)C(=O)N(C5CCC(=O)NC5=O)C6=O)CC4)C3)cc2)CC1 (some centres not stated)
- F [1]: 67%
- IC50 [2]: 5.1 nM
- IC50 [11]: 21.7 nM
- inhibition [12]: Active
- concentration at 6 h [5]: 181 ng/mL
- concentration at 24 h [6]: 106 ng/mL
- concentration at 6 h [7]: 108 ng/g
- concentration at 24 h [8]: 123 ng/g
- concentration at 6 h [9]: 129 ng/g
- concentration at 24 h [10]: 116 ng/g
- DC50 [13]: 1.3 nM

SMILES: N#Cc1ccc(O[C@H]2CC[C@H](NC(=O)c3ccc(N4CCC(N5CCN(c6ccc7c(c6)C(=O)N(C6CCC(=O)NC6=O)C7=O)CC5)CC4)cc3)C2)cc1Cl (some centres not stated)
- IC50 [2]: > 1000 nM

SMILES: CN(c1ccc(C#N)c(Cl)c1)[C@H]1CC[C@H](NC(=O)c2ccc(N3CCN(C4CCN(c5ccc6c(c5)C(=O)N(C5CCC(=O)NC5=O)C6=O)CC4)CC3)cc2)CC1 (some centres not stated)
- Vd [14]: 2.6 L/kg
- F [1]: 29%
- IC50 [2]: 0.8 nM
- IC50 [11]: 22.3 nM
- inhibition [12]: Active
- concentration at 6 h [5]: 37 ng/mL
- concentration at 24 h [6]: 38 ng/mL
- concentration at 6 h [7]: 58 ng/g
- concentration at 24 h [8]: 83 ng/g
- concentration at 6 h [9]: 120 ng/g
- concentration at 24 h [10]: 176 ng/g
- inhibition in vivo at 10 mg/kg [15]: 74%
- inhibition in vivo at 10 mg/kg [16]: 70%
- inhibition in vivo at 10 mg/kg [17]: 20%
- DC50 [13]: 0.4 nM

SMILES: N#Cc1ccc(O[C@H]2CC[C@H](NC(=O)c3ccc(N4CCN(C5CCN(c6ccc7c(c6)C(=O)N(C6CCC(=O)NC6=O)C7=O)CC5)CC4)cc3)CC2)cc1Cl (some centres not stated)
- DC50 [3]: 0.3 nM

SMILES: N#Cc1ccc(O[C@@H]2CCCN(C(=O)c3ccc(N4CCC(N5CCN(c6ccc7c(c6)C(=O)N(C6CCC(=O)NC6=O)C7=O)CC5)CC4)cc3)CC2)cc1Cl (some centres not stated)
- IC50 [2]: > 1000 nM

SMILES: CN(c1ccc(C#N)c(Cl)c1)[C@H]1CC[C@H](NC(=O)c2ccc(N3CC(CN4CCN(c5ccc6c(c5)C(=O)N(C5CCC(=O)NC5=O)C6=O)CC4)C3)cc2)CC1 (some centres not stated)
- F [1]: 34%
- IC50 [2]: 4.3 nM
- IC50 [11]: 11.6 nM
- DC50 [13]: 1.9 nM

SMILES: N#Cc1ccc(O[C@H]2CC[C@H](NC(=O)c3ccc(N4CCN(CC5CCN(c6ccc7c(c6)C(=O)N(C6CCC(=O)NC6=O)C7=O)CC5)CC4)cc3)CC2)cc1Cl (some centres not stated)
- IC50 [2]: 2.7 nM

SMILES: N#Cc1ccc(O[C@H]2CC[C@H](NC(=O)c3ccc(N4CCN(CC5CN(c6ccc7c(c6)C(=O)N(C6CCC(=O)NC6=O)C7=O)C5)CC4)cc3)CC2)cc1Cl (some centres not stated)
- DC50 [3]: 0.3 nM
- IC50 [2]: 6.7 nM

SMILES: CC(O)(CS(=O)(=O)c1ccc(N2CCN(C3CCN(c4ccc5c(c4)C(=O)N(C4CCC(=O)NC4=O)C5=O)CC3)CC2)cc1)C(=O)Nc1ccc(C#N)c(C(F)(F)F)c1 (configuration not stated)
- IC50 [2]: > 1000 nM
